Results published in article PMC9271465 (ESMO Open, 2022).

Experiment: phase I dose-escalation: plasma pharmacokinetics
Type: in vivo, patients
Conditions: for Cmax,ss / t1/2 / AUC0-24 h / Cmax: mean (%CV); for Tmax,ss / Tmax: median (range)
Summary of the method: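 Oral tablet, fasted, qd or b.i.d. (25–300 mg). Plasma sampled in cycle 0 after a single dose at pre-dose and 0.5–144 h. Under continuous dosing, sampled pre-dose on cycle 1 days 8 and 15, and on day 21 pre-dose to 24 h (b.i.d. to 12 h). Plasma stored at −80 °C. Noncompartmental analysis; arithmetic mean (%CV), Tmax median (range).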

[1] = multiple doses 21 days, 25 mg qd, n = 1
[2] = multiple doses 21 days, 50 mg qd, n = 3
[3] = multiple doses 21 days, 100 mg b.i.d., n = 3
[4] = multiple doses 21 days, 100 mg qd, n = 3
[5] = multiple doses 21 days, 200 mg qd, n = 3
[6] = multiple doses 21 days, 300 mg qd, n = 1
[7] = steady state after 21 days of multiple doses

For `C=CC(=O)Nc1cc(Nc2ncc(Cl)c(Nc3ccccc3C(=O)C(=O)N(C)C)n2)c(OC)cc1N1CCN(C)CC1` [BPI-15086], the “dose dependence of Cmax and AUC0-t” value (25 to 300 mg, single dose and multiple doses) was “increased in a dose-dependent manner”, the “Cmax,ss” value [1] was 24.6 (NA) ng/ml and the “Tmax,ss” value [1] was 2.88 (2.88-2.88) h. For the same compound, the “Cmax,ss” value [2] was 48.5 (64.3) ng/ml, the “Tmax,ss” value [2] was 2.08 (2.02-4.00) h and the t1/2 (multiple doses 21 days, 50 mg qd) was 8.94 (NA) h. For the same compound, the “Cmax,ss” value [3] was 240 (37.9) ng/ml, the “Tmax,ss” value [3] was 2.98 (2.03-3.00) h and the t1/2 (multiple doses 21 days, 100 mg b.i.d.) was 4.78 (NA) h. For the same compound, the “Cmax,ss” value [4] was 84.6 (65.6) ng/ml, the “Tmax,ss” value [4] was 3.00 (2.00-3.95) h and the “Cmax,ss” value [5] was 209 (71.1) ng/ml. The “Tmax,ss” value [5] was 2.02 (1.98-3.00) h, the t1/2 (multiple doses 21 days, 200 mg qd) was 9.09 (1.51) h and the “Cmax,ss” value [6] was 924 (NA) ng/ml. The “Tmax,ss” value [6] was 2.02 (2.02-2.02) h, the t1/2 (multiple doses 21 days, 300 mg qd) was 9.84 (NA) h and the AUC0-24 h (single dose, 25 mg qd, n = 1) was 285 (NA) h × ng/ml. For the same compound, the Cmax (single dose, 25 mg qd, n = 1) was 31.6 (NA) ng/ml, the t1/2 (single dose, 25 mg qd, n = 1) was 12.2 (NA) h and the Tmax (single dose, 25 mg qd, n = 1) was 1.97 (1.97-1.97) h. The AUC0-24 h (single dose, 50 mg qd, n = 3) was 324 (47.7) h × ng/ml, the Cmax (single dose, 50 mg qd, n = 3) was 31.3 (40.1) ng/ml and the t1/2 (single dose, 50 mg qd, n = 3) was 13.4 (35.2) h. The Tmax (single dose, 50 mg qd, n = 3) was 2.93 (2.02-4.05) h, the AUC0-24 h (single dose, 100 mg qd, n = 3) was 580 (37.3) h × ng/ml and the Cmax (single dose, 100 mg qd, n = 3) was 46.1 (34.7) ng/ml. The t1/2 (single dose, 100 mg qd, n = 3) was 11.3 (23.3) h, the Tmax (single dose, 100 mg qd, n = 3) was 3.00 (2.03-4.00) h and the AUC0-24 h (single dose, 200 mg qd, n = 7) was 2630 (91.2) h × ng/ml. The Cmax (single dose, 200 mg qd, n = 7) was 273 (97.8) ng/ml, the t1/2 (single dose, 200 mg qd, n = 7) was 9.91 (15.5) h and the Tmax (single dose, 200 mg qd, n = 7) was 4.02 (2.02-5.13) h. The AUC0-24 h (single dose, 300 mg qd, n = 3) was 3860 (41.3) h × ng/ml, the Cmax (single dose, 300 mg qd, n = 3) was 354 (29.5) ng/ml and the t1/2 (single dose, 300 mg qd, n = 3) was 14.1 (58.6) h. For the same compound, the Tmax (single dose, 300 mg qd, n = 3) was 4.00 (3.98-5.00) h, the “mean apparent terminal elimination half-life (t1/2), range across doses” value (single dose, 25-300 mg) was 9.91 to 14.1 h and the “Median Tmax, range across doses” value (single dose, lowest to highest doses 25-300 mg) was 1.97 to 4.02 h. For the same compound, the “mean Vz/F, range across doses” value (steady state) was 556 to 3830 L, the “mean apparent oral clearance (CLss/F), range across doses” value (steady state) was 49.3 to 166 L/h and the “mean t1/2, range across doses” value (steady state) was 4.78 to 9.84 h. The “Cmax,ss, range across doses” value [7] was 24.6 to 924 ng/mL and the “Tmax,ss, range across doses” value [7] was 2.02 to 3.00 h.
